BB579 growth dn = growth inhibitors of yeast BB579 in restrictive medium, primary screen, yeast lifespan-shortening project, S. cerevisiae. OD615, 48 h. inhibition, % at 10 µM. 140,000 tested, 0.51% active. AID 804, 2007;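 active = inhibition above a set limit, 3 SD over the mean compound inhibition, cut at about 44% in these data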
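controls = amphotericin B 10 µg/mL, positive | assay system = DeaD yeast strain BB579 | schedule = 48 h compound exposure at 30 °C after 4 h preincubation | detection = OD615 turbidity measurement | medium = restrictive CSMM-D medium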
Yeast life ext = compounds extending yeast replicative lifespan, primary screen, S. cerevisiae, OD615. S. cerevisiae growth with nicotinamide; deaD strain in restrictive glucose medium. inhibition of the nicotinamide effect, % at 10 µM. 130,000 tested, 0.68% active. AID 775, 2007;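 active = inhibition above a set limit, placed 3 SD over the median of all compounds, cut at about 26% in these data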;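 also: 0% = nicotinamide-treated wells and 100% = cells grown without nicotinamide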
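Buffer or medium: CSMM-D glucose medium, restrictive; test system: modified budding yeast, DeaD strain; compound: single dose 10 µM compound, 0.25% DMSO; schedule: culture preincubation 4 h, compound exposure 48 h, both 30 °C; detection: optical density (absorbance) at 615 nm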
Measles CPE = compounds protecting cells from measles virus cytopathic effect, primary screen, measles RdRp inhibitor project, single point, MLSMR library, absorbance | Measles virus-infected cells, CPE protection | protection (pct of control), % at 4 µM | 140,000 tested, 1.5% active | AID 841, 2007; in the data active = protection mostly above about 24%, no sharp cut-off; inactive = mostly below about 26%
RAM network inh = inhibitors of the yeast RAM network, primary screen, dse1pr::URA3 reporter, 5-FOA selection. S. cerevisiae dse1pr::URA3 reporter, 5-FOA growth OD615, 2 d; analog-sensitive cbk1-as2 kinase mutant strain. 190,000 tested, 1.8% active. inhibition, % at 50 µM;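 active = inhibition above a set limit, 3 SD over mean compound inhibition, cut at about 8.4% in these data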;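 also: 0% = DMSO-only wells with no growth and 100% = 10 µM 1-NA-PP1 full growth; inhibition rescues growth on 5-FOA so higher OD means more RAM inhibition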
Phagocyt inh = inhibitors of macrophage phagocytosis, primary screen, imaging, J774A.1 cells, IgG beads | J774A.1 macrophage IgG-bead phagocytosis | inhibition, % at 5 µM | 110,000 tested, 0.07% active | AID 1029, 2008;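 active = inhibition above the mean of the plate negative controls plus 5 SD, cut at about 13% in these data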;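 also: phagocytic index as fraction of beads internalized from green versus red external bead signal; plate controls were DMSO negative control for no effect and cytochalasin-D positive control for full effect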
RAM 5-FOA = 5-FOA growth of efflux-deficient control yeast, dose response, counter-screen for RAM network inhibitor project, S. cerevisiae, OD615; S. cerevisiae efflux-deficient reporter strain, 5-FOA growth OD615, 2 days; max inhibition, %; shares compounds with RAM network inh; 1,200 tested, under 10 active; AID 1305, 2008; call rule not given here;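 also: plate controls were vehicle for no effect and reference inhibitor for full effect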
An asterisk follows results filed as active. Sampled rows, rich in hits. Any-hit rate of the full collection: about 3.6%.

How did COC(=O)CCSc1cc([N+](=O)[O-])cc2c1c(C1OCCO1)nn2-c1ccccc1 do in these assays?
BB579 growth dn: -45; Yeast life ext: 12; Measles CPE: 2; RAM network inh: 14*; Phagocyt inh: -7; RAM 5-FOA: 2

Results for CC(C)[C@H](NC(=O)c1ccccc1)C(=O)OCC(=O)NCc1ccc(F)cc1 ?
RAM network inh: -1

Results for O=C(OCC(=O)N1CCc2ccccc2C1)c1cccnc1Cl ?
RAM network inh: 3

What do the screens show for `Cc1noc(NS(=O)(=O)c2ccc(N/C=C\C(=O)c3cccs3)cc2)c1C`?
RAM network inh: 12*; RAM 5-FOA: 6

Results for CCOc1ccccc1-c1c2cc(O)c(=O)cc-2oc2cc(O)c(O)cc12 ?
BB579 growth dn: 7; Yeast life ext: -1; Measles CPE: 10; RAM network inh: -1; Phagocyt inh: -1

What do the screens show for `Cc1ccccc1-n1c(SCC(=O)c2c(N)n(C)c(=O)n(C)c2=O)nnc1-c1cccnc1`?
BB579 growth dn: -9; Yeast life ext: 3; Measles CPE: 21; RAM network inh: 4; Phagocyt inh: -7

How did COc1ccc(C2CCCN2C(=S)Nc2cccc(C)c2)cc1OC (stereo not given) do in these assays?
RAM network inh: 0

What do the screens show for `O=C(NCc1ccccc1)c1cccc(COc2ccc3c(c2)CCC3)c1`?
BB579 growth dn: -31; Yeast life ext: 2; Measles CPE: 8; RAM network inh: 12*; Phagocyt inh: -10; RAM 5-FOA: 7

Results for CCOC(=O)C1=C(c2ccccc2)ON(C)C1c1ccccc1 (stereo not given) ?
BB579 growth dn: -34; Yeast life ext: 4; Measles CPE: 5; RAM network inh: 1; Phagocyt inh: -2

What do the screens show for `CCOC(=O)CNC(=O)N1CCCC(C(=O)c2ccccc2SC)C1` (stereo not given)?
RAM network inh: 0

How did N#Cc1c(-n2ccnc2)cccc1-n1ccnc1 do in these assays?
BB579 growth dn: -23; Yeast life ext: -4; Measles CPE: 3; RAM network inh: 0

How did O=C(NCCc1ccccc1)c1oc2ccccc2c1COc1ccccc1 do in these assays?
BB579 growth dn: -34; Yeast life ext: 3; Measles CPE: 9; RAM network inh: 19*; Phagocyt inh: -5; RAM 5-FOA: 4

How did N#Cc1c(C(F)(F)F)cc(C2CC2)nc1N1CCCC1 do in these assays?
BB579 growth dn: -18; Yeast life ext: -4; Measles CPE: 9; RAM network inh: 14*; Phagocyt inh: 0; RAM 5-FOA: 2

How did OC(COc1ccc2c(c1)OCO2)CN1CCN(c2ccc(F)cc2)CC1 (stereo not given) do in these assays?
RAM network inh: 1

How did COC(=O)c1ccccc1NC(=O)c1ccc(COc2ccc3c(c2)CCC3)cc1 do in these assays?
BB579 growth dn: -81; Yeast life ext: -10; RAM network inh: 14*; Phagocyt inh: -1; RAM 5-FOA: 5

What do the screens show for `CCCS(=O)(=O)c1c(S(=O)(=O)CCC)c2c(N)cccn2c1C(=O)c1ccc(Br)cc1`?
BB579 growth dn: -49; Measles CPE: 6; RAM network inh: 13*; RAM 5-FOA: 1

How did COc1cc(-c2cc(C(=O)Nc3ccc(S(=O)(=O)NCc4ccco4)cc3)c3ccccc3n2)cc(OC)c1OC do in these assays?
BB579 growth dn: -10; Yeast life ext: 6; Measles CPE: 33; RAM network inh: 13*; Phagocyt inh: -7; RAM 5-FOA: 4

What do the screens show for `COc1ccc(C(=O)Nc2cc(OC)c(Cl)cc2OC)cc1`?
RAM network inh: 11*; RAM 5-FOA: 3

What do the screens show for `O=C(Nc1c2c(nn1-c1ccc(F)cc1)CS(=O)(=O)C2)c1ccc(S(=O)(=O)N2CCOCC2)cc1`?
RAM network inh: 4

Assay outcomes as filed in PubChem BioAssay.
